Assay results reported in ChEMBL document CHEMBL5143539, “Synthesis and evaluation of dual-action kanglemycin-fluoroquinolone hybrid antibiotics” (Bioorg Med Chem Lett, 2022).
≈ marks a conversion by molar mass, not a printed value.

Tests used:
[1] = system: Staphylococcus aureus; test: Antibacterial activity against ciprofloxacin resistant Staphylococcus aureus harboring ParCS80F and GyrAS84L double mutant assessed as inhibition of bacterial growth; assay type: functional
[2] = system: Staphylococcus aureus; test: Antibacterial activity against Staphylococcus aureus harboring RpoBH481Y/ParCS80F/GyrAS84L triple mutant assessed as inhibition of bacterial growth; assay type: functional
[3] = system: Staphylococcus aureus; test: Antibacterial activity against wild type Staphylococcus aureus assessed as inhibition of bacterial growth; assay type: functional
[4] = system: Staphylococcus aureus; test: Antibacterial activity against rifampicin resistant Staphylococcus aureus harboring RpoBH481Y mutant assessed as inhibition of bacterial growth; assay type: functional
[5] = system: Escherichia coli; test: Antibacterial activity against Escherichia coli assessed as inhibition of bacterial growth; assay type: functional
Outline: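 Run in duplicate, with the same result obtained in each trial.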

[6] = system: HEK293; test: Cytotoxicity against HEK293 cells; assay type: toxicity, cell-based, Homo sapiens

Row | Structure (SMILES) | MIC [1] [µg/mL] | MIC [2] [µg/mL] | MIC [3] [µg/mL] | MIC [4] [µg/mL] | MIC [5] [µg/mL] | IC50 [6] [µg/mL]
1 | CNC1CCCN(c2c(F)cc3c(=O)c(C(=O)O)cn(C4CC4)c3c2OC)C1 (stereo unspecified) [BALOFLOXACIN] | 4 (≈ 10.3 µM) | 4 (≈ 10.3 µM) | 0.13 (≈ 0.334 µM) | 0.13 (≈ 0.334 µM) | 0.5 (≈ 1.28 µM) | 
2 | CC(=O)O[C@H]1[C@H](C)[C@H](O)[C@H](C)[C@@H](O)[C@@H](C(C)OC(=O)C(C)(C)CC(=O)O)/C=C/C=C(/C)C(=O)Nc2c3oc4cc(NCCCN5CCN(c6cc7c(cc6F)c(=O)c(C(=O)O)cn7C6CC6)CC5)cc(O)c4nc-3c3c4c(c(C)c(O)c3c2=O)O[C@](C)(O/C=C/[C@H](O[C@H]2C[C@@H]3OCO[C@@H]3[C@@H](C)O2)[C@H]1C)C4=O (stereo partly specified) | 4 (≈ 2.71 µM) | > 64 | 4 (≈ 2.71 µM) | 8 (≈ 5.43 µM) | 16 (≈ 10.9 µM) | 44 (≈ 29.9 µM)
3 | COc1c(N2CCNC(C)C2)c(F)cc2c(=O)c(C(=O)O)cn(C3CC3)c12 (stereo unspecified) [GATIFLOXACIN] | 2 (≈ 5.33 µM) | 2 (≈ 5.33 µM) | 0.063 (≈ 0.168 µM) | 0.063 (≈ 0.168 µM) | 0.016 (≈ 0.0426 µM) | 
4 | COc1c(N2CCCC(N(C)c3cc(O)c4nc5c6c7c8c(C)c(O)c6c(=O)c(c-5oc4c3)NC(=O)/C(C)=C\C=C\[C@H](C(C)OC(=O)C(C)(C)CC(=O)O)[C@H](O)[C@@H](C)[C@@H](O)[C@@H](C)[C@H](OC(C)=O)[C@H](C)[C@@H](O[C@H]3C[C@@H]4OCO[C@@H]4[C@@H](C)O3)/C=C/O[C@@](C)(O8)C7=O)C2)c(F)cc2c(=O)c(C(=O)O)cn(C3CC3)c12 (stereo partly specified) | 16 (≈ 10.9 µM) | > 64 | 8 (≈ 5.43 µM) | 16 (≈ 10.9 µM) | 64 (≈ 43.4 µM) | 36 (≈ 24.4 µM)
5 | CC(=O)O[C@H]1[C@H](C)[C@H](O)[C@H](C)[C@@H](O)[C@@H](C(C)OC(=O)C(C)(C)CC(=O)O)/C=C/C=C(/C)C(=O)Nc2c3oc4cc(NCCCCCCCCC(=O)N5Cc6cc(-c7ccc8c(=O)c(C(=O)O)cn(C9CC9)c8c7OC(F)F)ccc6[C@H]5C)cc(O)c4nc-3c3c4c(c(C)c(O)c3c2=O)O[C@](C)(O/C=C/[C@H](O[C@H]2C[C@@H]3OCO[C@@H]3[C@@H](C)O2)[C@H]1C)C4=O (stereo partly specified) | 4 (≈ 2.4 µM) | > 64 | 4 (≈ 2.4 µM) | 8 (≈ 4.8 µM) | > 64 | > 64
6 | CO/N=C1\CN(c2nc3c(cc2F)c(=O)c(C(=O)O)cn3C2CC2)CC1CN (stereo unspecified) [GEMIFLOXACIN] | 1 (≈ 2.57 µM) | 1 (≈ 2.57 µM) | 0.016 (≈ 0.0411 µM) | 0.016 (≈ 0.0411 µM) | 0.0078 (≈ 0.02 µM) | 
7 | COc1c(N2C[C@@H]3CCCN[C@@H]3C2)c(F)cc2c(=O)c(C(=O)O)cn(C3CC3)c12 [MOXIFLOXACIN] |  |  | 0.016 (≈ 0.0399 µM) | 0.016 (≈ 0.0399 µM) | 0.031 (≈ 0.0772 µM) | 
8 | CC(=O)O[C@H]1[C@H](C)[C@H](O)[C@H](C)[C@@H](O)[C@@H](C(C)OC(=O)C(C)(C)CC(=O)O)/C=C/C=C(/C)C(=O)NC2=CC(=O)c3c(c(O)c(C)c4c3C(=O)[C@@](C)(O/C=C/[C@H](O[C@H]3C[C@@H]5OCO[C@@H]5[C@@H](C)O3)[C@H]1C)O4)C2=O (stereo partly specified) | 0.25 (≈ 0.255 µM) | > 64 | 0.25 (≈ 0.255 µM) | > 64 | > 64 | 
9 | C[C@H]1NCc2cc(-c3ccc4c(=O)c(C(=O)O)cn(C5CC5)c4c3OC(F)F)ccc21 [GARENOXACIN] | 0.5 (≈ 1.17 µM) | 0.5 (≈ 1.17 µM) | 0.016 (≈ 0.0375 µM) | 0.016 (≈ 0.0375 µM) | 0.016 (≈ 0.0375 µM) | 
10 | N[C@@H]1[C@H]2CN(c3nc4c(cc3F)c(=O)c(C(=O)O)cn4-c3ccc(F)cc3F)C[C@@H]12 [TROVAFLOXACIN] | 1 (≈ 2.4 µM) | 1 (≈ 2.4 µM) | 0.0078 (≈ 0.0187 µM) | 0.016 (≈ 0.0384 µM) | 0.0078 (≈ 0.0187 µM) | 
11 | N[C@@H]1CCCCN(c2c(F)cc3c(=O)c(C(=O)O)cn(C4CC4)c3c2Cl)C1 [BESIFLOXACIN] | 0.5 (≈ 1.27 µM) | 0.5 (≈ 1.27 µM) | 0.031 (≈ 0.0787 µM) | 0.031 (≈ 0.0787 µM) | 0.25 (≈ 0.635 µM) | 
12 | C[C@H]1COc2c(C3(N)CC3)c(F)cc3c(=O)c(C(=O)O)cn1c23 [PAZUFLOXACIN] | 4 (≈ 12.6 µM) | 4 (≈ 12.6 µM) | 0.13 (≈ 0.408 µM) | 0.13 (≈ 0.408 µM) | 0.016 (≈ 0.0503 µM) | 
